Activity calls are given as the source filed them. The rule behind the calls is not given here.

For experiment [1], the target named is Human immunodeficiency virus type 1 integrase (Human immunodeficiency virus 1) (UniProt Q7ZJM1). Briefly: Inhibition of HIV-1 integrase expressed in Escherichia coli using [32P]-labeled U5B/U5A DNA as substrate assessed as inhibition of 3'-processing reaction up to 250 uM after 2 hrs by PAGE analysis in presence of Mg2+. A digest of the protocol: (§1)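 3'-Processing: 32P-labeled U5B/U5A (3 nM) with IN (100 nM) in buffer A (20 mM HEPES pH 7.2, 7.5 mM MgCl2 or MnCl2, 1 mM DTT), increasing inhibitor, 37°C, 2 h; stopped with EDTA solution, phenol–chloroform extracted, ethanol precipitated, resolved on denaturing 20% PAGE, phosphorimager-quantified.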
Sequence of Human immunodeficiency virus type 1 integrase (Human immunodeficiency virus 1) (Q7ZJM1 as listed by the source): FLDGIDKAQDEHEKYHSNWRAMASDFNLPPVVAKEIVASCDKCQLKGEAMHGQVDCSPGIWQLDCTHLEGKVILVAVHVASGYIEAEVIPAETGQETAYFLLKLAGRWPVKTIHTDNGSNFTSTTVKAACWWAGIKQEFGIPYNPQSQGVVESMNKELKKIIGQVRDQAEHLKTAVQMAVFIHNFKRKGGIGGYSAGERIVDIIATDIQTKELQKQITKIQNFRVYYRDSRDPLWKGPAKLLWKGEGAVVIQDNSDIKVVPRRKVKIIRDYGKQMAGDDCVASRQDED

Experiment [2] shares this target. As to the kind of experiment: (§2) Inhibition of HIV-1 integrase expressed in Escherichia coli using [32P]-labeled U5B/U5A DNA as substrate assessed as inhibition of 3'-processing reaction after 2 hrs by PAGE analysis in presence of Mg2+. A digest of the protocol:
as §1

For experiment [3], the target named is T1, Human immunodeficiency virus type 1 integrase (Human immunodeficiency virus 1, UniProt Q7ZJM1). Briefly: Inhibition of HIV-1 integrase expressed in Escherichia coli using [32P]-labeled U5B/U5A DNA as substrate assessed as inhibition of 3'-processing reaction after 2 hrs by PAGE analysis in presence of Mn2+. A digest of the protocol:
as §1

Experiment [4] concerns the target T1, Human immunodeficiency virus type 1 integrase. Briefly: Inhibition of HIV-1 integrase expressed in Escherichia coli using [32P]-labeled U5B-2/U5A DNA as substrate assessed as inhibition of strand transfer reaction after 2 hrs by PAGE analysis in presence of Mg2+. The gist of the method:
(§3)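 Strand transfer: 32P-labeled U5B-2/U5A duplex (10 nM) with IN (100 nM) in buffer A (20 mM HEPES pH 7.2, 7.5 mM MgCl2 or MnCl2, 1 mM DTT), increasing inhibitor, 37°C, 2 h. EDTA-containing stop solution, phenol–chloroform extraction, ethanol precipitation, denaturing 20% PAGE, phosphorimager quantification of reaction efficiency.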

For experiment [5] the target is unchanged. As to the kind of experiment: Inhibition of HIV-1 GST-tagged integrase-His6-tagged LEDGF complex expressed in Escherichia coli BL21(DE3) using [32P]-labeled U5B/U5A DNA as substrate assessed as inhibition of 3'-processing reaction after 2 hrs by PAGE analysis in presence of Mn2+. A digest of the protocol: (§4)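 IN/LEDGF complex (IN combined with 50 nM LEDGF) processing 32P-labeled U5B/U5A (3 nM) in buffer A (20 mM HEPES pH 7.2, 7.5 mM MgCl2 or MnCl2, 1 mM DTT) with increasing inhibitor, 37°C, 2 h; products separated by denaturing 20% PAGE and quantified by phosphorimaging.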

Experiment [6] has the same target. Briefly: Displacement of [32P]-labeled U5B/U5A DNA from HIV-1 integrase expressed in Escherichia coli in presence of Mn2+. The gist of the method: (§5)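 DRaCALA binding: 32P-labeled U5B/U5A (3 nM) with IN in buffer A (20 mM HEPES pH 7.2, 7.5 mM MgCl2 or MnCl2, 1 mM DTT), compound 0–500 μM, 25°C for 20 min; mixture spotted on nitrocellulose membrane, bound DNA quantified by phosphorimaging.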

The target is the same in experiment [7]. Briefly: Displacement of [32P]-labeled U5B/U5A DNA from HIV-1 integrase expressed in Escherichia coli in presence of Mg2+. The gist of the method: as §5
Experiment [8] has the same target. The description is as §2. The gist of the method:
as §1

Experiment [9] shares this target. As to the kind of experiment: Inhibition of HIV-1 integrase expressed in Escherichia coli using [32P]-labeled U5B-2/U5A DNA as substrate assessed as inhibition of strand transfer reaction after 2 hrs by PAGE analysis in presence of Mn2+. A digest of the protocol: as §3
Experiment [10] has the same target. Briefly: Inhibition of HIV-1 GST-tagged integrase-His6-tagged LEDGF complex expressed in Escherichia coli BL21(DE3) using [32P]-labeled U5B/U5A DNA as substrate assessed as inhibition of 3'-processing reaction after 2 hrs by PAGE analysis in presence of Mg2+. A digest of the protocol: as §4
Experiment [11] has as its target Human immunodeficiency virus type 1 integrase (Human immunodeficiency virus 1) (UniProt Q7ZJM1). Briefly: Inhibition of HIV-1 integrase expressed in Escherichia coli using [32P]-labeled U5B/U5A DNA as substrate assessed as inhibition of 3'-processing reaction up to 500 uM after 2 hrs by PAGE analysis in presence of Mg2+. A digest of the protocol:
(§6)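 3'-processing: 32P-labelled U5B/U5A duplex mimicking the HIV-1 U5 LTR end (3 nM) incubated with integrase (100 nM) in 20 mM HEPES pH 7.2, 7.5 mM MgCl2, 1 mM DTT, with increasing inhibitor concentrations, 37°C, 2 h. Stopped with EDTA, phenol-chloroform extracted, ethanol precipitated. Products resolved on denaturing 20% PAGE, phosphorimaged, reaction efficiency quantified.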

For experiment [12], the target named is Human immunodeficiency virus type 1 integrase (Human immunodeficiency virus 1, UniProt Q7ZJM1, E138K). Briefly: Inhibition of HIV-1 integrase E138K mutant expressed in Escherichia coli using [32P]-labeled U5B/U5A DNA as substrate assessed as inhibition of 3'-processing reaction after 2 hrs by PAGE analysis in presence of Mg2+. The gist of the method: as §6
Sequence of Human immunodeficiency virus type 1 integrase (Human immunodeficiency virus 1, UniProt Q7ZJM1, E138K) (Q7ZJM1 entry or part of it E138K): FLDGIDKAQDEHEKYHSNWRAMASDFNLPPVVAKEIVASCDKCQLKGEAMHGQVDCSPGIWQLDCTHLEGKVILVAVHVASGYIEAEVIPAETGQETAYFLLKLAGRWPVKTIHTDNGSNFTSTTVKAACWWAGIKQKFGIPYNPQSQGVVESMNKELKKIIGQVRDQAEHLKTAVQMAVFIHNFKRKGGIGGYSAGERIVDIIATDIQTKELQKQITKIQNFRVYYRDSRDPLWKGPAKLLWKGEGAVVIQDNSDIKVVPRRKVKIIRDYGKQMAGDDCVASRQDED

In experiment [13] the target is Human immunodeficiency virus type 1 integrase (Human immunodeficiency virus 1, UniProt Q7ZJM1, N155H). As to the kind of experiment: Inhibition of HIV-1 integrase N155H mutant expressed in Escherichia coli using [32P]-labeled U5B/U5A DNA as substrate assessed as inhibition of 3'-processing reaction after 2 hrs by PAGE analysis in presence of Mg2+. A digest of the protocol: as §6
Sequence of Human immunodeficiency virus type 1 integrase (Human immunodeficiency virus 1, UniProt Q7ZJM1, N155H) (Q7ZJM1 entry or part of it N155H): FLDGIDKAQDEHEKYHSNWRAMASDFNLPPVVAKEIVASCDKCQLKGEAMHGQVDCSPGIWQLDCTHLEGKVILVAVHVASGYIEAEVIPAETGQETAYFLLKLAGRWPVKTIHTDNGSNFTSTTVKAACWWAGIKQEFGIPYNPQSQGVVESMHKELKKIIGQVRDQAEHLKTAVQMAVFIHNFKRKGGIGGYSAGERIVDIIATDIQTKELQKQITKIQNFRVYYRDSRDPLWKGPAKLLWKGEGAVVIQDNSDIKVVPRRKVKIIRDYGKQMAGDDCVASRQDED

Experiment [14] concerns the target Human immunodeficiency virus type 1 integrase (Human immunodeficiency virus 1, UniProt Q7ZJM1, G140S). As to the kind of experiment: Inhibition of HIV-1 integrase G140S mutant expressed in Escherichia coli using [32P]-labeled U5B/U5A DNA as substrate assessed as inhibition of 3'-processing reaction after 2 hrs by PAGE analysis in presence of Mg2+. The gist of the method:
as §6

Experiment [15] deals with Human immunodeficiency virus type 1 integrase (Human immunodeficiency virus 1, UniProt Q7ZJM1, E92Q). As to the kind of experiment: Inhibition of HIV-1 integrase E92Q mutant expressed in Escherichia coli using [32P]-labeled U5B/U5A DNA as substrate assessed as inhibition of 3'-processing reaction after 2 hrs by PAGE analysis in presence of Mg2+. A digest of the protocol:
as §6

Experiment [16] deals with T1, Human immunodeficiency virus type 1 integrase. Briefly: Competitive inhibition of HIV-1 integrase expressed in Escherichia coli using [32P]-labeled U5B/U5A DNA as substrate after 1 hr by double-reciprocal plot analysis in presence of Mg2+. The gist of the method: (§7)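 Kinetics: IN (100 nM) incubated with 32P-labeled U5B/U5A (2.5–12.5 nM) plus inhibitor (0–39 μM or 0–15 μM, depending on compound) in buffer A (20 mM HEPES pH 7.2, 7.5 mM MgCl2 or MnCl2, 1 mM DTT), 1 h, 37°C. Initial 3'-processing rate vs substrate concentration at varied inhibitor levels plotted double-reciprocally; Km and KI calculated from the fitted inhibition model.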

Experiment [17] shares this target. Briefly: Non-competitive inhibition of HIV-1 integrase expressed in Escherichia coli using [32P]-labeled U5B/U5A DNA as substrate after 1 hr by double-reciprocal plot analysis in presence of Mn2+. A digest of the protocol:
as §7

For experiment [18], the target named is Human immunodeficiency virus type 1 integrase (Human immunodeficiency virus 1) (UniProt Q7ZJM1). As to the kind of experiment: Ratio of IC50 for HIV-1 integrase-mediated 3'-processing reaction in presence of Mg2+ to IC50 for HIV-1 integrase-mediated strand transfer reaction in presence of Mg2+.
Experiment [19] addresses T1, Human immunodeficiency virus type 1 integrase. As to the kind of experiment: Non-competitive inhibition of HIV-1 integrase expressed in Escherichia coli using [32P]-labeled U5B/U5A DNA as substrate after 1 hr by double-reciprocal plot analysis in presence of Mg2+. The gist of the method: as §7

T1 sequence (Q7ZJM1 whole entry): as the sequence (Q7ZJM1 as listed by the source) above
Sequence of Human immunodeficiency virus type 1 integrase (Human immunodeficiency virus 1, UniProt Q7ZJM1, E92Q) (Q7ZJM1 entry or part of it E92Q): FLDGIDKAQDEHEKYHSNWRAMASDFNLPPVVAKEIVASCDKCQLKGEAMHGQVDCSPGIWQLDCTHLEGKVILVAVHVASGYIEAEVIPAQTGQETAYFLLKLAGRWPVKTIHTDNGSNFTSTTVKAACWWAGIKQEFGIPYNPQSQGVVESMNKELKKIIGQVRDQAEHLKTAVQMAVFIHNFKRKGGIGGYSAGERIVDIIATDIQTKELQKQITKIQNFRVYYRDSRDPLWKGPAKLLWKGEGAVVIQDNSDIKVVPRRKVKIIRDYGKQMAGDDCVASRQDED
Sequence of Human immunodeficiency virus type 1 integrase (Human immunodeficiency virus 1, UniProt Q7ZJM1, G140S) (Q7ZJM1 entry or part of it G140S): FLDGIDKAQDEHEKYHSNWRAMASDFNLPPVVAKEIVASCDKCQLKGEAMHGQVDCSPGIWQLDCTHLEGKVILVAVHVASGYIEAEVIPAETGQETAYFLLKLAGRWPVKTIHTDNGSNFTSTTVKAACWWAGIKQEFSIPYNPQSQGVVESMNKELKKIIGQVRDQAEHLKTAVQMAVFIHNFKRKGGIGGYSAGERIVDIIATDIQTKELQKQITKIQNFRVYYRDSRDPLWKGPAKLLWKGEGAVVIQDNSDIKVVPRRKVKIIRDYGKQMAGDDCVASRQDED

With `NC(C[n+]1ccccc1)(P(=O)(O)O)P(=O)(O)O`, in experiment [1], the inhibition result was “inactive”.

For the molecule `O=P(O)(O)C(O)(Cc1ccccc1)P(=O)(O)O`, the inhibition entry in [1] was “inactive”.

`O=P(O)(O)C(CNc1ccc(I)cc1)P(=O)(O)O`: the inhibition result in experiment [2] is “inactive”.

As to `O=P(O)(O)C(O)(C[n+]1ccc(-c2ccccc2)cc1)P(=O)(O)O`, the inhibition result in experiment [1] was “inactive”.

On to `O=P(O)(O)C(Cc1ccc(Cl)c(Cl)c1)P(=O)(O)O`, for which the IC50 in experiment [3] was 5 µM; in experiment [4], 30 µM; in experiment [5] it was 6 µM; in [6], over 500 µM; in [7], 130 µM; in [8], 30 µM. Moreover, the half-inhibitory concentration (IC50) in [9] is 5 µM; in [10], over 250 µM.

With `O=P(O)(O)C(Cc1ccc(Cl)c(Cl)c1)(Cc1ccc(Cl)c(Cl)c1)P(=O)(O)O`, the IC50 in [3] was 0.8 µM; in [4], 16 µM; in [6], over 500 µM; in [7], 100 µM; in experiment [8], 20 µM; in experiment [9], 0.8 µM.

In the case of `NC(Cc1ccccc1)(P(=O)(O)O)P(=O)(O)O`, the inhibition entry in experiment [1] was “inactive”.

In the case of `O=C(O)Cc1ccc(Cl)c(Cl)c1`, the inhibition entry in [11] is “inactive”.

For the molecule `O=P(O)(O)Cc1ccc(Cl)c(Cl)c1`, the inhibition entry in experiment [11] was “inactive”.

Turning to `O=P(O)(O)C(CNc1ccccc1)P(=O)(O)O`, the inhibition result in experiment [2] was “inactive”.

Turning to `O=P(O)(O)C(CNCCc1ccccc1)P(=O)(O)O`, in experiment [2], the inhibition result was “inactive”.

On to `O=P(O)(O)C(O)(CCc1ccccc1)P(=O)(O)O`, for which the inhibition entry in experiment [1] is “inactive”.

As to `O=P(O)(O)C(O)(Cc1ccc(Cl)c(Cl)c1)P(=O)(O)O`, the half-maximal inhibitory concentration (IC50) in [3] was 5 µM; in experiment [4], 45 µM; in experiment [12], 35 µM; in experiment [5], 4.5 µM; in experiment [6] it was over 500 µM; in [13], 35 µM. In addition, the 50% inhibitory concentration (IC50) was 35 µM in [14]; 150 µM in experiment [7]; 35 µM in experiment [8]; 4 µM in [9]; over 250 µM in [10]; 35 µM in experiment [15]. Besides, the results for the Ki in experiment [16] and in [17] were 38 µM and 4.4 µM, respectively.

`O=P(O)(O)C(O)(C[n+]1ccccc1)P(=O)(O)O`: the inhibition result in experiment [1] was “inactive”.

Regarding `NC(Cc1ccc(Cl)c(Cl)c1)(P(=O)(O)O)P(=O)(O)O`, the IC50 in experiment [3] is 2 µM; in experiment [4], 3 µM; in experiment [12], 7 µM; in experiment [5], 2 µM; in experiment [6], over 500 µM; in experiment [13], 7 µM. Also, the half-maximal inhibitory concentration (IC50) in experiment [14] is 7 µM; in [7], over 256 µM; in [8] it was 7 µM; in [9], 2 µM; in experiment [10], 7 µM; in experiment [15] it was 7 µM. For the same molecule, the Ratio IC50 in experiment [18] was 2. The Ki in experiment [19] was found to be 2 µM; in experiment [17], 1 µM.

As for `CCc1cccc[n+]1CC(O)(P(=O)(O)O)P(=O)(O)O`, the inhibition entry in experiment [1] is “inactive”.

Turning to `O=P(O)(O)C(O)(Cc1ccc(Cl)cc1)P(=O)(O)O`, the IC50 in experiment [3] is 5 µM; in experiment [4], 42 µM; in [5], 8 µM; in experiment [6], over 500 µM; in experiment [7], 70 µM; in experiment [8], 20 µM. The 50% inhibitory concentration (IC50) was 6 µM in [9] and over 250 µM in experiment [10].

Take `O=P(O)(O)C(O)(C[n+]1cccc(O)c1)P(=O)(O)O`: in [1], the inhibition result was “inactive”.

As for `O=P(O)(O)C(O)(CCCCc1ccccc1)P(=O)(O)O`, in experiment [1], the inhibition entry was “inactive”.

Source of the values: ChEMBL document CHEMBL3112550, “Specific features of HIV-1 integrase inhibition by bisphosphonate derivatives” (Eur J Med Chem, 2014).
